697 NFkB inh = inhibitors of the PMA/ionomycin-induced NF-kB reporter in 697 B cells; 697 B-cell NF-kB luciferase reporter, 16 h; inhibition, % at 4 µM; actives 0.33% (n = 330,000); AID 435022; in the data active means inhibition above about 35%
CHOP UPR activ = apoptotic UPR (CHOP) activation; activation, % at 10 µM; CHO-CHOP luciferase reporter, luminescence; percent of tunicamycin response over DMSO baseline; actives 0.34% (n = 330,000);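 active means at 10 µM dose, activation of 40% or more, normalized to positive control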;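 further: 100% = tunicamycin at 10 µg/mL and 0% = DMSO alone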
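Test system: CHO CHOP reporter cells. Input: 500 CHO-CHOP cells per well. Medium: F12 with 10% FBS. Technique: luciferase luminescence. Measure: percent activation relative to tunicamycin control. Dosing: 10 µM compound, 0.5% DMSO. Timing: 16-18 h cell attachment, then 6 h compound exposure, 37 °C.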
Jurkat NFkB inh = lowers PMA/ionomycin-induced NF-kB signal in Jurkat cells | PMA/ionomycin-induced NF-kB luciferase reporter, luminescence | inhibition, % at 4 µM | actives 0.53% (n = 330,000); in the data active means inhibition above about 50%
CHOP inhibitor = inhibitors of CHOP induction in ER stress response | actives 3.8% (n = 220,000) | inhibition, % at 10 µM | CHO-K1 CHOP-promoter luciferase, tunicamycin-induced, 15-18 h;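 active means compounds that reduced the stress-induced luciferase reporter signal by more than about 70% of percent inhibition, limit read from the data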;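 further: 0% = tunicamycin plus vehicle and 100% = wells without tunicamycin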
UPR XBP1 act = activators of adaptive arm of unfolded protein response (XBP1); activation, % at 20 µM; CHO-XBP1 luciferase reporter, IRE1-XBP1 UPR activation, luminescence; percent of tunicamycin response, DMSO as zero; actives 0.33% (n = 330,000); AID 463104;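 active means versus positive control, 20 µM dose yields 30% or more activation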;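 further: 100% = tunicamycin at 10 µg/mL and 0% = DMSO only wells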
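Test system: CHO-XBP1 luciferase reporter cells | Buffer or medium: Serum-containing F12 medium, 10% FBS | Schedule: 6 h compound exposure at 37 °C, 5% CO2 | Detection: Steady-Glo luciferase glow luminescence, 10 min after reagent addition | Read-out basis: Activation, % of tunicamycin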
* hit, by the source's call; . = no result given. This is one part of a sample in which hits are shown more often than they occur.

SMILES | 697 NFkB inh | CHOP UPR activ | Jurkat NFkB inh | CHOP inhibitor | UPR XBP1 act
O=C(CN1CCCC1)Nc1ccc(OCc2ccccc2)cc1 | -34 | 2 | -25 | 15 | 0
CC(=O)N1c2ccc(S(=O)(=O)N3CCC(C(=O)Nc4ccccn4)CC3)cc2CC1C (centres undefined) | 3 | 2 | 5 | . | -3
Cc1ccc(-c2cnc(-c3ccncc3)o2)cc1 | -27 | 7 | -82 | 4 | 8
COC(=O)c1ccc2c(=O)n(Cc3ccc(C(=O)NC4CCCC4)cc3)c(=S)[nH]c2c1 | -18 | 4 | 4 | 85* | 12
CC(C)(C)c1ccc(NC(=O)CSc2nnc(-c3n[nH]c4ccccc34)o2)cc1 | -32 | 3 | -51 | 94* | 1
CCc1ccc(Cn2nnc(C(=O)Nc3cccc(C)c3)c2N)cc1 | 4 | 1 | -10 | 71* | -2
CCOC(=O)c1ccccc1NC(=O)c1cccs1 | 14 | -1 | -10 | 92* | 2
C/C(=N\NC(=O)c1cccc(Cl)c1)C1C(=O)c2ccccc2C1=O | -71 | 2 | -25 | 2 | -4
FC(F)(F)c1cc(NC2CCCCC2)ccn1 | -28 | -1 | -9 | . | -1
Cc1cc(S(=O)(=O)N2CCCCC2CCNC(=O)C(=O)NCC2CCCO2)ccc1F (centres undefined) | 4 | 0 | -6 | . | 0
COc1ccc(Cn2c(C3CCCCC3)nc3c(c(=O)c4ccccc4n3C)c2=O)cc1 | -11 | 6 | -8 | 5 | 10
Clc1ccc2nc(N3CCNCC3)nc(-c3ccccc3)c2c1 | -1 | 2 | 0 | . | 23
C=CCOc1ccc(/C=C/C(=O)OCC(=O)N(C)CC(=O)Nc2ccc(F)cc2)cc1 | -24 | 3 | 19 | . | 0
Cc1cc(C)cc(Nc2nc3ccccc3c(=O)[nH]2)c1 | 11 | -1 | 6 | 48 | 4
CN(C)C(=O)C(OC(=O)c1ccc2ccccc2n1)c1ccccc1 (centres undefined) | -3 | 1 | 6 | . | 2
CC(C)CCn1c(SCC(=O)Nc2ccccc2C(F)(F)F)nc2nccnc2c1=O | -12 | 1 | 7 | . | -3
CCOC(=O)c1ccccc1NC1c2ccccc2C(=O)N1c1ccc(C)cn1 (centres undefined) | -54 | 5 | -36 | 85* | -3
Cc1cc(C(=O)NC(Cc2ccccc2)C(=O)O)c(C)o1 (centres undefined) | 11 | 0 | 4 | 2 | -2
CCOc1ccc(N2CC(NS(=O)(=O)c3cccnc3)CC2=O)cc1 (centres undefined) | 19 | 0 | 17 | . | 1
COCCn1c(SCC(=O)Nc2c(C)n(C)n(-c3ccccc3)c2=O)nc2ccccc2c1=O | 12 | -2 | 4 | . | 0
N[C@@H](Cc1cnc[nH]1)C(=O)O | . | . | . | -13 | .
Cc1cccc(-c2noc(CN(C(=O)c3ccc(Br)o3)C(C)C)n2)c1 | 0 | 1 | -14 | 88* | 1
CCN1CCN(C(c2cc3cccc(C)c3[nH]c2=O)c2nnnn2Cc2ccccc2)CC1 (centres undefined) | 9 | -1 | 8 | 14 | 0
O=C(NNC1=Nc2cccc3cccc1c23)c1ccccc1Br | 6 | 0 | 7 | 90* | 2
CCCCn1c(/C=C/c2ccco2)nc2ccccc21 | 9 | 2 | 0 | -29 | -2
SMILES | 697 NFkB inh | CHOP UPR activ | Jurkat NFkB inh | CHOP inhibitor | UPR XBP1 act
O=c1c2cc(N3CCOCC3)ccc2[nH]c(=S)n1Cc1ccc(Cl)cc1 | -129 | 4 | -48 | 70* | 0
CN(C)C/C(Cl)=C(\Cl)c1ccccc1 | 19 | 0 | -2 | 77* | -6
Cc1cccc(NC(=O)Cc2nnc(NC(=O)Nc3ccccc3F)s2)c1 | -2 | 1 | 12 | 57 | 4
NNc1nc2c(-c3ccc(Cl)cc3)nnn2c2ccccc12 | -131 | 8 | -133 | 91* | 1
Cc1ccc(CNC(=O)CSc2nc3n[nH]c(C)c3c(=N)n2-c2cccc(C)c2)cc1 | 4 | -2 | 15 | 66 | 0
O=[N+]([O-])c1cc([N+](=O)[O-])c2cccnc2c1Oc1ccccc1O | . | . | . | 86* | .
CCOCCCn1c(=O)c2ccccc2n2c(=S)[nH]nc12 | -16 | -2 | -21 | . | 0
Cc1cc(NC(=O)/C(C#N)=C/c2ccc(-c3cccc(C(F)(F)F)c3)o2)n(-c2ccccc2)n1 | 1 | 0 | 12 | 85* | -1
O=C(Nc1cccc(Cl)c1)Nc1nnc(CC2=CCCCC2)s1 | -5 | 0 | -11 | 93* | 7
C=CCNc1nc2c(c(=O)[nH]c(=O)n2C)n1CCCCC | -12 | 0 | -14 | 71* | 0
O=C(CCc1nc(-c2ccccc2)no1)Nc1cc(C(F)(F)F)ccc1Cl | 3 | 7 | -12 | 93* | -1
Fc1cccc2sc(Nc3nc4c(F)cccc4s3)nc12 | -84 | 5 | -56 | 88* | 1
O=C(Nc1ccc(Cl)c(-c2nc3ccccc3[nH]2)c1)c1ccc2c(c1)OCO2 | -47 | 2 | -26 | 64 | 5
Cc1cccc(NC(=O)Nc2ccc3c(c2)CCC3)c1 | -73 | 7 | -103 | . | 3
O=C(c1cc(C(=O)NCCc2ccccc2)c(=O)n(CCc2ccccc2)c1)c1cc(Cl)ccc1O | -3 | 7 | 11 | 82* | 6
Cc1ccc(C(=O)Nc2ccccc2C(=O)NCc2ccccc2)cc1 | -7 | 1 | 22 | 80* | 1
CC(C)(C)C1CCC2(CC1)SCC(=O)N2c1ccccc1 (centres undefined) | 0 | -1 | -6 | 77* | 2
O=C(Nc1nc(-c2cccc3ccccc23)cs1)c1ccc2c(c1)S(=O)(=O)c1ccccc1C2=O | -17 | 34 | -5 | 85* | 25
CCOC(=O)c1ccc(N/C=C\C(=O)c2cccc(OC)c2)cc1 | -65 | 3 | -29 | -46 | 2
COc1cc(OC)c(C2Nc3cccc4cccc(c34)N2)c(OC)c1 | -39 | -1 | 4 | . | 13
CN1CCN(CCCCOc2ccc(Br)cc2)CC1 | -22 | 2 | -14 | . | -4
Cc1nnc(SCC(=O)Nc2ccc(-c3nc4ccccc4s3)cc2)s1 | . | . | . | 86* | .
CC(C)(C)c1ccc(COC(=O)Nc2ccc(F)cc2)cc1 | 3 | 1 | -14 | 77* | -2
NC(=O)CC(NC(=O)Cc1cccc2ccccc12)c1ccc(NC2CCCCCC2)c([N+](=O)[O-])c1 (centres undefined) | 0 | -1 | 3 | 96* | 0
CC(=O)c1sc(NC(=O)c2cc(-c3ccccc3)nn2-c2ccccc2)nc1C | -14 | -1 | -5 | -1 | -4
CCOC(=O)Cc1csc(NC(=O)Nc2cccc(Cl)c2)n1 | -1 | 2 | 16 | 58 | -1
CCOc1ccc(-n2c(=O)c3c4c(sc3n(CC(=O)NCc3ccco3)c2=O)CCC4)cc1 | -15 | -1 | 1 | 70* | 1
